Shown are actives, neighbours in structure and some others; about 2.6% of the full set was active somewhere.
SENP6 inh: SENP6 protease inhibition; Q9GZR1; Recombinant SENP6 catalytic domain, aminoluciferin luminescence; inhibition, % at 10 µM; hit rate 1.8% among 330,000;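 active = inhibition above about 50% at the single tested dose, limit read from the data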
SENP8 block-1: blocks the human protease SENP8 | purified SENP8, Z-RLRGG-aminoluciferin cleavage, luminescence | Q96LD8 | hit rate 1.2% among 330,000 | AID 2540 | inhibition, % at 10 µM; in the data active = inhibition above about 50%
SENP8 block-2: inhibitors of human SENP8 protease; hit rate 0.64% among 360,000; AID 602440; recombinant SENP8, Nedd8 substrate fluorescence; Q96LD8; inhibition, % at 20 µM; in the data active = inhibition mostly above about 40%, no sharp cut-off; inactive = mostly below about 27%
SENP1 FRET inh: inhibitors of human SENP1 SUMO protease catalytic domain | inhibition, % at 10 µM | recombinant SENP1 catalytic domain, CyPet-SUMO1-YPet FRET cleavage | hit rate 0.21% among 360,000 | AID 624204 | Q9P0U3;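 active = inhibition at least 30% at 10 µM, raw YFP signal under a set limit, fluorescence ratio 0.5 to 1.5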
Target sequence (Q9P0U3 419-644 limits assumed): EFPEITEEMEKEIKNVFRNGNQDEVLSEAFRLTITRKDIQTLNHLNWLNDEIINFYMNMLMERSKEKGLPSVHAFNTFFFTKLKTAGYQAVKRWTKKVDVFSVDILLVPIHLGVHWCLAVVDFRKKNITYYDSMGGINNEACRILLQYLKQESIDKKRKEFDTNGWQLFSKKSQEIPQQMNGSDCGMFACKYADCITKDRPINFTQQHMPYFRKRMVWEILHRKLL
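Material – human SENP1 catalytic domain · Input – SENP1 enzyme, 20 pM final · Compound dosing – single concentration of 10 µM compound, 0.5% DMSO final · Timing – enzyme reaction for 50 min at room temperature, dark · Measured by – FRET fluorescence in CFP and YFP emission channels · Control set – no-enzyme wells low, DMSO-plus-enzyme wells high control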
Platelet DG rel: platelet dense granule release activity; inhibition, %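 (compounds screened at 7.5 µM in platelet-rich plasma)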; AID 1663; hit rate 0.22% among 300,000; human platelet-rich plasma, SFLLRN dense granule ATP release, luminescence;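 active = mean replicate score, as percent of positive control, at or above 50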
SENP7 block: inhibitors of human SENP7 protease. inhibition, % at 5 µM. hit rate 1.5% among 330,000. AID 434973. recombinant SENP7, Z-RLRGG-aminoluciferin luminescence, 40 min;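 active = inhibition above about 50% at the single test dose, limit read from the data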
Target sequence (Q9BQF6 706-1050 limits assumed): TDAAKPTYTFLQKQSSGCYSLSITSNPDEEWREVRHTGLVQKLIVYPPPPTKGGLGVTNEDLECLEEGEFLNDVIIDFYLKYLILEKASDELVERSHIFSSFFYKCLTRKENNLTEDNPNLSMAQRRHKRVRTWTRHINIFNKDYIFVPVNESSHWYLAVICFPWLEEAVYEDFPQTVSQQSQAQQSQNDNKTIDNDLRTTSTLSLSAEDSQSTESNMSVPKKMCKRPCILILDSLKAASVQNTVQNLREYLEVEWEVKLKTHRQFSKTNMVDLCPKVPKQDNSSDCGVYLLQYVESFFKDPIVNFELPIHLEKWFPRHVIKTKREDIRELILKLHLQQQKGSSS
Numbers stand for hits; i = inactive; nt = no result shown.

SMILES	SENP6 inh	SENP8 block-1	SENP8 block-2	SENP1 FRET inh	Platelet DG rel	SENP7 block
CC(=O)Nc1ccc(C(=O)N(C)c2ccccc2)cc1	i	i	i	i	77.0	i
Oc1ccc(/C=N/N(Cc2ccccc2)c2ccccc2)c(O)c1O	nt	nt	56	i	i	nt
CCn1c(SCC(=O)N(C)c2c(N)n(Cc3ccccc3)c(=O)[nH]c2=O)nc2ccccc21	i	i	i	i	59	i
Cn1c2ccccc2c(=O)n2c(=O)c3ccccc3cc12	90	97	nt	nt	i	95
CCOc1ccc(NC(=O)Nc2cccc(C(=O)O)c2)cc1	99	97	i	i	i	99
O/N=C/c1ccc(OCc2ccccc2F)c(Cl)c1	92.0	80.2	i	i	i	75.2
Cc1ccc(N=Cc2cccc(O)c2O)c(C)c1	i	i	110	i	i	i
CCOC(=O)CN1C(=O)S/C(=C\c2ccc(-c3ccc(C(=O)O)c(Cl)c3)o2)C1=O	i	i	i	i	i	i
CCc1ccc2nc(SCC(=O)N3CC(=O)Nc4ccccc43)c(C#N)cc2c1	i	i	i	32	nt	i
C=CCOc1c(Br)cc(/C=C2/C(=O)ON=C2C)cc1OC	i	i	32	i	i	i
COCCn1c(SCC(=O)Nc2ccc3[nH]c(=O)[nH]c3c2)nc2ccccc21	i	i	i	i	nt	i
O=C(N/N=C/c1ccc([N+](=O)[O-])s1)c1ccccc1	50	i	i	i	i	i
O=c1c2ccccc2c(C=Nc2cccc(S(=O)(=O)NC3=NCCCCC3)c2)c(O)n1Cc1ccccc1	53	i	i	i	i	i
C[C@@](Cc1ccc(O)c(O)c1)(NN)C(=O)O	nt	nt	39.2	i	nt	nt
O=C(O)c1cc(N/N=C/C=C/c2ccccc2[N+](=O)[O-])ccc1Cl	i	52.4	i	i	i	i
CSc1cccc(NC(=O)c2ccccn2)c1	55	i	nt	nt	i	52
CCN(CC)CCNc1cc(C)nc2c1C(=O)C(=O)C=C2N1CCCCC1	i	i	56	i	i	i
CCOc1ccc(N2CC(C(=O)Nc3nnc(C4CCCCC4)s3)CC2=O)cc1 (stereo unspecified)	i	i	i	i	i	i
COC/C=C/C1=CC2=CC(=O)C(C)(OC(=O)c3cnc4ccccc4n3)C(=O)C2=CN1CCN1CCOCC1 (stereo unspecified)	i	i	i	i	i	i
CCN(CC)c1ccc(C2=NNC(=O)CC2C)cc1[N+](=O)[O-] (stereo unspecified)	i	i	i	i	55	i
Cc1cccc(NC(=O)c2cccc(S(=O)(=O)N(C)C3CCCCC3)c2)n1	nt	nt	i	i	nt	nt
Cc1ccc(-c2nc3ccccn3c2C=O)cc1	i	i	i	i	i	i
CCC(C(=O)NC1CCCC1)n1c(C2CCCC2)nc2ccccc21 (stereo unspecified)	nt	nt	i	i	nt	nt
Cc1cccc(NC(=O)c2onc3c2CCCC3)c1C	i	i	i	i	i	i
C[n+]1ccc(/C=C/c2ccccc2O)c2ccccc21	i	i	i	i	i	i
SMILES	SENP6 inh	SENP8 block-1	SENP8 block-2	SENP1 FRET inh	Platelet DG rel	SENP7 block
CC(=O)Nc1cc2c(cc1[N+](=O)[O-])-c1ccccc1C2=NO	nt	nt	i	i	nt	nt
CCN(CC(=O)Nc1ccccc1C(F)(F)F)C(=O)CCc1c(C)[nH]c(=O)c(C#N)c1C	i	i	i	i	64.8	i
CCOC(=O)[C@H]1[C@H]2COc3ccccc3[C@@H]2N2C(=O)CN(Cc3ccc(C)cc3)C(=O)[C@@]12C	i	i	i	34	nt	i
Cc1ccc(Cc2c(-c3ccco3)nc3c4ccccc4ccn23)cc1	nt	nt	i	i	nt	nt
CCOC(=O)C1CCCN(C(=O)c2cc3cc4ccc(OC)cc4nc3o2)C1 (stereo unspecified)	i	i	i	i	i	i
Nc1nc(-c2ccc3c(c2)OCCO3)cs1	i	i	i	i	i	i
O=C1NCCCC2c3cc(O)c4ccccc4c3OC12N1CCCCC1 (stereo unspecified)	71	63	nt	nt	nt	i
Cc1ccc(N=C2NC(=O)/C(=C/c3cccs3)S2)cc1C	i	i	i	36	i	i
CC(C)=C(C#N)c1nc2ccccc2s1	i	i	i	i	i	i
NC(=O)C1CCN(c2oc(-c3ccccc3F)nc2S(=O)(=O)c2ccc(Cl)cc2)CC1	i	i	i	i	i	i
CCOc1cc(C(c2c(C)[nH][nH]c2=O)c2c(C)[nH][nH]c2=O)ccc1OCc1ccc([N+](=O)[O-])cc1	i	i	37	i	i	i
CC(C)C[C@H](NC(=O)N1CCn2c1nc1ccccc12)C(=O)N[C@@H](C(=O)O)c1ccccc1	i	i	i	i	i	i
O=c1[nH]c2ccccc2c2ccccc12	i	i	i	i	i	i
COc1ccc(OC)c(Nc2nc(-c3sc(NC(=O)c4ccccc4)nc3C)cs2)c1	67	52	nt	nt	i	53
CC1=C(C(N)=O)C(c2ccccc2)n2nc(-c3ccncc3)nc2N1 (stereo unspecified)	i	i	i	i	i	i
COc1ccc2ccccc2c1C1CC(=O)N2CN(C)CSC2=C1C#N (stereo unspecified)	i	i	42	i	i	i
CC1Cc2cc(/C=C3/SC(N4CCC(C(N)=O)CC4)=NC3=O)ccc2O1 (stereo unspecified)	i	i	i	i	i	i
O=C1C=CN(C2OC(CO)C(O)C2O)C(=O)C1 (stereo unspecified)	nt	nt	i	i	nt	nt
C#CCOc1ccc(/C=C2/C(=O)N(c3ccc(S(N)(=O)=O)cc3)N=C2C)cc1OC	nt	nt	63	i	nt	nt
CCC(C)C(=O)N1c2ccccc2C(=C2SC(C(=O)OC)=C(C(=O)OC)S2)C(=S)C1(C)C (stereo unspecified)	i	i	56	i	nt	i
CC(NC(=O)CCc1nc2cc(S(=O)(=O)N3CCOCC3)ccc2n1C)c1ccc(S(N)(=O)=O)cc1 (stereo unspecified)	i	i	i	i	55	i
CN=CC1=C(O)c2ccccc2C1=O	i	i	i	i	i	i
Cc1nc(NC(=O)c2ccccc2)sc1-c1csc(Nc2ccc(Cl)cc2Cl)n1	50.9	i	nt	nt	i	59.3
Cn1ccsc1=NC(=O)c1ccc(Cl)cc1	i	i	i	i	i	i
O=C(COC(=O)c1ccc2ccccc2c1)NCc1ccccc1	nt	nt	i	i	nt	nt
SMILES	SENP6 inh	SENP8 block-1	SENP8 block-2	SENP1 FRET inh	Platelet DG rel	SENP7 block
CCCSc1cc(NCCOC(=O)CCC)c([N+](=O)[O-])c2nonc12	i	i	i	i	i	i
Cc1ccc(Cl)cc1Nc1nc(-c2sc(NC(=O)c3cccc(Cl)c3)nc2C)cs1	66	56	nt	nt	i	i
Cc1ccc(C)c(NNC(N)=S)c1	i	i	i	i	i	i
COc1cc(/C=C2\SC(=S)N(NS(=O)(=O)c3ccccc3)C2=O)ccc1O	i	i	48	75	i	i
Cc1ccc(C(NC(=O)C2CCN(CCOc3ccccc3)CC2)c2ccccn2)cc1 (stereo unspecified)	nt	nt	i	i	nt	nt
Oc1ccc(Br)cc1/C=N/N1CCCCC1	94	85	i	i	i	53
CC1CCc2c(sc3ncn(CC(=O)N=Nc4c(O)[nH]c5ccccc45)c(=O)c23)C1 (stereo unspecified)	i	i	43.6	i	i	i
COC(C(=O)Nc1ccnn1C1CCN(C(=O)c2ccc(C=O)cc2)CC1)c1ccccc1 (stereo unspecified)	i	i	i	i	i	i

Screening results from PubChem BioAssay.
